What was measured:
MDA-MB-231 = experiment: cells; format: functional; settings: Homo sapiens, MDA-MB-231, 48 h
cells = format: functional, Hep 3B2; settings: Homo sapiens, Hep3B, 48 h
A549 = experiment: Growth inhibition of human A549 cells after 48 hrs by SRB assay; format: functional
Outline: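 A549 cells were grown in RPMI 1640 with 10% FBS and 2 mM glutamine at 37 °C in 5% CO₂, then seeded in medium with 5% FBS. A 24 h TCA-fixed plate gave T₀. Cells were exposed to compound or DMSO for 48 h, fixed with 10% TCA and stained with 0.4% SRB; bound dye was solubilized in 10 mM Tris and read at 515 nm. GI₅₀ was the concentration halving net protein increase. At least three independent experiments.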

PC-3 = experiment: cells; format: functional; settings: Homo sapiens, PC-3, 48 h
Histone deacetylase = experiment: Inhibition of HDAC in human HeLa cell nuclear extract after 30 mins by fluorescence microplate reader; format: protein assay
[1] = biological target: T1, Protein deacetylase HDAC6 (Homo sapiens, UniProt Q9UBN7); experiment: Inhibition of human recombinant HDAC6 after 30 mins by fluorometric assay
T1 sequence (Q9UBN7 whole entry): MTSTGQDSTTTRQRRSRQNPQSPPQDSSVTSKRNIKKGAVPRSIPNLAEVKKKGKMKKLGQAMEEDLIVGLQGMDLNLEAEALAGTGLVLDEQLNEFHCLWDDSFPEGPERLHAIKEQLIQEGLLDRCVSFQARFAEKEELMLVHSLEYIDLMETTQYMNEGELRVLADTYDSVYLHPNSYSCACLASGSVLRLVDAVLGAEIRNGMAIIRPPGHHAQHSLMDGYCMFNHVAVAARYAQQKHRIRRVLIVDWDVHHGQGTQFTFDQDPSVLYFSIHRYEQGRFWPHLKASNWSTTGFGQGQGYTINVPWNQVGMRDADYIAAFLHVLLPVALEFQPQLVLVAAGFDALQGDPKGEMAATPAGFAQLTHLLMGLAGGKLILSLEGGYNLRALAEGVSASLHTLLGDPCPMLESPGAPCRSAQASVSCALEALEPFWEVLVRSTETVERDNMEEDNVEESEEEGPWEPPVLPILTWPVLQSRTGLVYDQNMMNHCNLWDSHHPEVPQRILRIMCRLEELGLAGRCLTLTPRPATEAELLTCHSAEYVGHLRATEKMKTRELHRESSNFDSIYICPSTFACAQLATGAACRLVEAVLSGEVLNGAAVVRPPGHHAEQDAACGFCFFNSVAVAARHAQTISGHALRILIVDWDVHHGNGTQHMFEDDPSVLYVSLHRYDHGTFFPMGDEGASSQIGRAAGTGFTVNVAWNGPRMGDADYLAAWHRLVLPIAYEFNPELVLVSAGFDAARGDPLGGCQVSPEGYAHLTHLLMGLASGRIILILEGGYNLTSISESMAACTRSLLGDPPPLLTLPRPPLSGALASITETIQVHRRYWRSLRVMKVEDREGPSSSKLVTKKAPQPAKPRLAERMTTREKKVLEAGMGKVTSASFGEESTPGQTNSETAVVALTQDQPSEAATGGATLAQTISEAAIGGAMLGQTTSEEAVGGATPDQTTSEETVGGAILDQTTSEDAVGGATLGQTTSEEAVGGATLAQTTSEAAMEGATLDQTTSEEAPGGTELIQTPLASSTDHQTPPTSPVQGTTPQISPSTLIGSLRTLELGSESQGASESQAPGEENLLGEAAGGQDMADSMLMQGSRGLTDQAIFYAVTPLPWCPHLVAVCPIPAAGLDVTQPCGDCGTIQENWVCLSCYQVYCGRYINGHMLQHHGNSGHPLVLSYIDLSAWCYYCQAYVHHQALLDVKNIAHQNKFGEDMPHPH

Histone deacetylase 1 = Histone deacetylase 1 (Homo sapiens, UniProt Q13547); experiment: Inhibition of human recombinant HDAC1 after 30 mins by fluorometric assay
Histone deacetylase 2 = Histone deacetylase 2 (Homo sapiens, UniProt Q92769); experiment: Inhibition of human recombinant HDAC2 after 30 mins by fluorometric assay
Homo sapiens = species: Homo sapiens; experiment: Selectivity ratio of IC50 for human HDAC1 to IC50 for human HDAC6

Chain of Histone deacetylase 2 (Q92769 whole entry): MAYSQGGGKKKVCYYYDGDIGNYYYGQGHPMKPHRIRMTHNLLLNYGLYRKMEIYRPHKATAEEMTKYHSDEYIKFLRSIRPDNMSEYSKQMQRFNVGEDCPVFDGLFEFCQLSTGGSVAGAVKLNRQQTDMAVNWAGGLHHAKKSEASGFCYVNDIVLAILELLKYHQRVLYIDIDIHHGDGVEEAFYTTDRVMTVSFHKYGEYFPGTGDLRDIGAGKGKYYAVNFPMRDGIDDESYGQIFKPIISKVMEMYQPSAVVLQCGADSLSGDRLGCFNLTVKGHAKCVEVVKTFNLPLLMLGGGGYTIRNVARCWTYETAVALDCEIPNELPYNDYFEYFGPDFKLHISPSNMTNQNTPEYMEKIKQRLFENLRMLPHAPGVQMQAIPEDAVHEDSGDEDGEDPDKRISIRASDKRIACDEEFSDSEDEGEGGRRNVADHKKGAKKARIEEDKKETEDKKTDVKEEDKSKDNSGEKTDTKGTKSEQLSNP
Chain of Histone deacetylase 1 (Q13547 whole entry): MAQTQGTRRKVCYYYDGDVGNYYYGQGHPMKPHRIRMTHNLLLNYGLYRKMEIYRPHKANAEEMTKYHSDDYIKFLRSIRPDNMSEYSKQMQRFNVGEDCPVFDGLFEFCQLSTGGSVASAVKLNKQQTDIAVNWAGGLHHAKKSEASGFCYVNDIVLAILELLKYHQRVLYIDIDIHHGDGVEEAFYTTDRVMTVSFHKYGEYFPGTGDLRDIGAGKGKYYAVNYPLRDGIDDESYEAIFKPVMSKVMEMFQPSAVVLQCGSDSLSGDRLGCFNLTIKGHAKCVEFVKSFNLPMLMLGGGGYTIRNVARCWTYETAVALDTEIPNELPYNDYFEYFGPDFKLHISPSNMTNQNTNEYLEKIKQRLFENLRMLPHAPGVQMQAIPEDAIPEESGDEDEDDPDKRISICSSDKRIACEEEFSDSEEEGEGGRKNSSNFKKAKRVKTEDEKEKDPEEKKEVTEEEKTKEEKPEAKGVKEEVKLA

SMILES | GI50 (MDA-MB-231) [nM] | GI50 (cells) [nM] | GI50 (A549; Homo sapiens, A549, 48 h) [nM] | GI50 (PC-3) [nM] | IC50 (Histone deacetylase) [nM] | IC50 [1] [nM] | IC50 (Histone deacetylase 1) [nM] | IC50 (Histone deacetylase 2) [nM] | Ratio IC50 (Homo sapiens) | GI50 (A549) [nM]
O=C(/C=C/c1ccc2c(ccn2C(=O)c2ccccc2)c1)NO | 3180 | 2400 | 5800 | 2320 | 757.6 |  |  |  |  | 
O=C(/C=C/c1ccc2[nH]ccc2c1)NO | 4370 | 3650 | 9070 | 4800 | > 1000 |  |  |  |  | 
O=C(/C=C/c1ccc2[nH]cc(S(=O)(=O)c3ccccc3)c2c1)NO | 1250 | 1270 | 3330 | 1260 | 275.2 |  |  |  |  | 
O=C(/C=C/c1ccc2c(ccn2Cc2ccccc2)c1)NO | 1180 | 860 | 2370 | 1230 | 32.1 | 40.4 | 71.2 | 381 |  | 
O=C(CCc1ccc2c(ccn2S(=O)(=O)c2ccccc2)c1)NO | 2210 | 2560 | 4040 | 2070 | 407.5 |  |  |  |  | 
O=C(/C=C/c1ccc2ccn(S(=O)(=O)c3ccccc3)c2c1)NO | 2410 | 2120 | 5300 | 2400 | 254 |  |  |  |  | 
COc1ccc(S(=O)(=O)n2ccc3cc(/C=C/C(=O)NO)ccc32)cc1OC | 370 | 360 | 560 | 930 | 9.7 | 45.4 | 18.1 | 2.3 |  | 
O=C(/C=C/c1cccc2c1ccn2S(=O)(=O)c1ccccc1)NO | 4160 | 4320 | 6700 | 3670 | 170.9 |  |  |  |  | 
O=C(/C=C/c1cn(S(=O)(=O)c2ccccc2)c2ccccc12)NO | 8140 | 8870 | 7060 | 5770 | > 1000 |  |  |  |  | 
COc1ccc(S(=O)(=O)n2ccc3cc(/C=C/C(=O)NO)ccc32)cc1 | 750 | 550 | 1180 | 800 | 6.8 | 3.3 | 125 | 362 | 40 | 
O=C(/C=C/c1cccc2ccn(S(=O)(=O)c3ccccc3)c12)NO | 7710 | 3820 | 5500 | 4750 | > 1000 |  |  |  |  | 
O=C(NO)c1ccc2c(ccn2S(=O)(=O)c2ccccc2)c1 | 5680 | > 10000 | > 10000 | 7260 | > 1000 |  |  |  |  | 
O=C(/C=C/c1ccc2c(ccn2S(=O)(=O)c2ccc(F)cc2)c1)NO | 660 | 640 | 750 | 390 | 16.8 | 59.2 | 33.2 | 199 |  | 
O=C(CCCCCCC(=O)Nc1ccccc1)NO [VORINOSTAT] |  |  |  |  |  |  |  |  |  | 1850
O=C(/C=C/c1ccc2c(ccn2-c2ccccc2)c1)NO | 1730 | 1320 | 2850 | 1540 | 186.5 |  |  |  |  | 
O=C(/C=C/c1ccc2c(ccn2S(=O)(=O)c2ccc([N+](=O)[O-])cc2)c1)NO | 750 | 560 | 1210 | 850 | 12.6 | 18.3 | 69.9 | 189 |  | 
